Screening data deposited in PubChem BioAssay by The Scripps Research Institute Molecular Screening Center.
Hits are enriched below; roughly 2.4% of the tested compounds scored in any of these assays.
S1P4 agonist: S1P4 receptor agonists, primary screen, cell-based; Sphingosine 1-phosphate receptor 4 (Homo sapiens), O95977; activation, % at 4.98 µM; hit rate 0.35% among 220,000; S1P4-expressing cell line, agonist reporter assay; in the data active = activation above about 11%;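 note: 0% = DMSO vehicle and 100% = reference agonist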
Target sequence (O95977 whole entry, looked up): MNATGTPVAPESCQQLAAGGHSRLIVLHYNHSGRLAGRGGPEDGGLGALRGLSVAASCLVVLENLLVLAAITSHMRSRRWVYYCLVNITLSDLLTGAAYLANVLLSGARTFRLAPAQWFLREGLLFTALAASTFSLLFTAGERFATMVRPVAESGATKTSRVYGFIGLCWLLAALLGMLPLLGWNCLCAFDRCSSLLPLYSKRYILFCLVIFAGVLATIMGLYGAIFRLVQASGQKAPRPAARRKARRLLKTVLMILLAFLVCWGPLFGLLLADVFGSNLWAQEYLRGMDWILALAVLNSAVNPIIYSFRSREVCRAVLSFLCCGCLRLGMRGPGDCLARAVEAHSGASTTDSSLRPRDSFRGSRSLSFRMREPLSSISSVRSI
NPY-Y1 antag: NPY-Y1 receptor antagonists, primary screen, cell-based; HEK293-CNG Y1 cells, membrane potential fluorescence; NPY at EC95, then isoproterenol; inhibition, % at 3.6 µM; hit rate 1% among 200,000; AID 1040, 2008;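 active = inhibition above the campaign mean inhibition of all tested compounds plus 3 SD, cut at about 20% in these data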;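 note: 0% = DMSO wells given NPY plus isoproterenol and 100% = isoproterenol alone without NPY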
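Benchmarks – high control isoproterenol alone, low control NPY with isoproterenol · Material – HEK293 Y1/CNG channel cell line · Times – dye 3 h, compound 60 min room temperature, stimulation 45 min · Probe or stimulus – NPY (25 nM), isoproterenol (1 µM), Ro 20-1724 (25 µM) · Evaluation – % inhibition of NPY effect · Signal – fluorescence, membrane potential probe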
NPY-Y2 antag: NPY-Y2 receptor antagonists, primary screen, cell-based; NPY-Y2 expressing cells, antagonist mode; inhibition, % at 2.7 µM; Neuropeptide Y receptor type 2 (Homo sapiens), P49146; hit rate 0.99% among 140,000; AID 793, 2007; in the data active = inhibition above about 17%;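 note: 0% = vehicle with agonist challenge and 100% = reference antagonist with challenge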
NPY1 pot ag: NPY-Y1 receptor potentiators or agonists, primary screen, cell-based; Neuropeptide Y receptor type 1 (Homo sapiens), P25929; NPY-Y1 expressing cells, potentiator/agonist activation; activation, % at 3.6 µM; hit rate 0.37% among 220,000; AID 1304, 2008; in the data active = activation above about 33%, passing the limit was not always enough;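 note: cells stimulated with NPY at EC10 then isoproterenol at EC100; 0% = low agonist plus stimulus and 100% = saturating agonist plus stimulus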
S1P4 antagonist: S1P4 receptor antagonists, primary screen, cell-based | Sphingosine 1-phosphate receptor 4 (Homo sapiens), O95977 | inhibition, % at 4.98 µM | AID 1510, 2009 | hit rate 0.26% among 220,000 | S1P4-expressing cells, antagonist mode, reporter read-out; in the data active = inhibition above about 29%;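 note: 0% = wells stimulated with agonist and 100% = vehicle wells without agonist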
NPY2 pot ag: NPY-Y2 potentiators or agonists, primary screen, cell-based; Neuropeptide Y receptor type 2 (Homo sapiens), P49146; cells expressing NPY-Y2, potentiator/agonist read-out; activation, % at 3.6 µM; hit rate 0.45% among 220,000; AID 1359, 2008; in the data active = activation above about 27%;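 note: cells stimulated with NPY near EC25 plus isoproterenol at EC100; 0% = vehicle plus submaximal agonist and 100% = vehicle plus saturating agonist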
NPY-Y2 pot conf: NPY-Y2 potentiators or agonists, confirmation, cell-based; shares compounds with NPY2 pot ag; cell-based NPY-Y2 potentiator/agonist assay; activation, % at 3.6 µM; hit rate 20% among 450; AID 1539, 2009; in the data active = activation above about 33%
NPY-Y1 counter: NPY-Y1 potentiators or agonists, counter-screen for NPY-Y2 potentiator project, cell-based, fluorescence. shares compounds with NPY2 pot ag. Y1 HEK293-CNG cells, membrane potential fluorescence. activation, % at 3.6 µM. hit rate 20% among 450. AID 1651, 2009; in the data active = activation above about 45%;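 note: cells stimulated with submaximal NPY then isoproterenol with phosphodiesterase inhibitor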
NPY-Y1 ag 2: NPY-Y1 direct agonists, selectivity assay for NPY-Y2 potentiator project, cell-based, fluorescence | shares compounds with NPY2 pot ag | HEK293 Y1-CNGC, membrane potential fluorescence, agonism | activation, % at 3.6 µM | hit rate 37% among 450 | AID 1702, 2009;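 active = activation above the mean of DMSO-only control wells plus 3 SD, cut at about 18% in these data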;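 note: cells stimulated with 1 µM isoproterenol plus the PDE inhibitor Ro 20-1724; 0% = isoproterenol with DMSO and no NPY and 100% = 40 nM NPY; Y1 agonists lower the membrane potential dye signal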
CNGC inh: CNGC cAMP sensor activity inhibitors, counter-screen for NPY-Y2 potentiator project, cell-based, HEK293-CNG parental, membrane potential fluorescence; hit rate 32% among 450; isoproterenol cAMP; shares compounds with NPY2 pot ag; inhibition, % at 3.6 µM; AID 1703, 2009;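 active = inhibition above the control-well mean plus 3 SD of those wells, cut at about 22% in these data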;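 note: 0% = DMSO with isoproterenol and 100% = DMSO without isoproterenol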
NPY-Y2 ag 2: NPY-Y2 direct agonists, counter-screen for NPY-Y2 potentiator project, cell-based, fluorescence; shares compounds with NPY2 pot ag; HEK293 Y2/CNGC cells, membrane potential fluorescence, agonist mode; activation, % at 3.6 µM; hit rate 56% among 450; AID 1710, 2009;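 active = activation above the mean of solvent-only control wells plus 3 SD, cut at about 10% in these data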;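 note: cells stimulated by isoproterenol with no NPY added so direct agonism is tested; 0% = DMSO with isoproterenol alone and 100% = NPY at EC100 plus isoproterenol; agonism lowers probe fluorescence through less cAMP and CNG channel opening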
Numbers without * were called inactive; . = no result given.

SMILES | S1P4 agonist | NPY-Y1 antag | NPY-Y2 antag | NPY1 pot ag | S1P4 antagonist | NPY2 pot ag | NPY-Y2 pot conf | NPY-Y1 counter | NPY-Y1 ag 2 | CNGC inh | NPY-Y2 ag 2
Cc1cccc(CSC(Nc2ccc(F)cc2)=C(C#N)C#N)c1 | 1.9 | 0.2 | 6.3 | 5.5 | -9.8 | 40.1* | -11.4 | -54.5 | -30.1 | -19.1 | 0.4
COc1ccc(C(=O)N2CCC(O)(c3ccc(Cl)cc3)CC2)cc1OC | -1.1 | . | . | 21.9 | -13.0 | 95.2* | -2.1 | -9.9 | -6.8 | 3.2 | 0.3
O=C(N/N=C/c1ccc2c(c1)OCO2)/C(=C/c1ccc2c(c1)OCO2)NC(=O)c1ccccc1 | -1.4 | 9.2 | 4.3 | -71.7 | 1.0 | -12.8 | . | . | . | . | .
CCn1c(O)c(N=NC(=O)c2ccc(CSc3nncn3C)cc2)c2ccccc21 | 0.2 | 1.1 | 0.9 | 24.5 | -0.7 | 5.8 | . | . | . | . | .
COC(=O)N/N=C/c1cc(C)n(-c2ccccc2)c1C | 1.8 | -2.6 | 3.5 | -14.2 | -12.0 | 2.8 | . | . | . | . | .
COc1ccc(NC(=O)CSCc2ccccc2C)cc1 | -1.1 | 5.4 | 3.7 | -4.4 | -9.0 | -4.9 | . | . | . | . | .
CC1=CC(=O)CC(C)(C)C1(O)/C=C/C(C)=C/C(=O)O (configuration not stated) | 1.8 | . | . | 5.8 | -4.2 | -8.4 | . | . | . | . | .
Cc1n[nH]c(C)c1N=Nc1ccc(Br)cc1 | 0.2 | -8.0 | . | 30.0 | 3.1 | 30.7* | 13.9 | 26.8 | 0.4 | 17.6 | 4.7
CCN1C(=O)CS/C1=N\S(=O)(=O)c1ccc(C)cc1 | 0.3 | -1.2 | . | -17.1 | 10.7 | -7.3 | . | . | . | . | .
Cc1cc(CN(C)C(=O)c2cc(COc3ccc4ncccc4c3)on2)on1 | 1.0 | -3.5 | . | -7.8 | -25.7 | 37.9* | -6.0 | -44.0 | -28.4 | -12.2 | -11.1
O=S(=O)(Nc1nc2ccccc2nc1Nc1cccc(S(=O)(=O)N2CCCCC2)c1)c1ccccc1 | 1.1 | -5.1 | -2.0 | 33.0 | -5.1 | 37.9* | 74.2* | 67.6* | 65.1* | 44.3* | 58.3*
COC(=O)c1ccc([C@@H]2C[C@H]3CN(Cc4cccnc4)C(=O)[C@]34CCCN24)cc1 | 0.6 | 3.8 | . | -4.3 | -9.0 | -13.3 | . | . | . | . | .
COc1cc(OC)c(NC(=O)c2c(-c3ccccc3)noc2C)cc1Cl | -1.2 | 3.9 | 1.6 | 8.0 | -3.0 | 3.7 | . | . | . | . | .
C=COCCNC(=S)N1CCOCCOCCN(C(=S)NCCOC=C)CCOCCOCC1 | 0.9 | 5.5 | . | 1.8 | 11.3 | -1.8 | . | . | . | . | .
Clc1ccc(-n2cnnn2)cc1 | 4.6 | 5.0 | -0.2 | 1.5 | -1.8 | -5.4 | . | . | . | . | .
CCc1ccc(/C(C)=N\Nc2ccc([N+](=O)[O-])cc2)cc1 | 2.3 | -6.3 | -4.3 | 37.5 | -19.6 | 39.0* | 20.0 | 27.2 | 24.3* | 30.4* | 29.6*
CC(=O)SCCC(=O)Nc1ccccc1 | 0.9 | -15.6 | -7.2 | 26.4 | -7.3 | 43.7* | 31.6 | 41.2 | 51.6* | 37.2* | 46.8*
